The values below come from ChEMBL document CHEMBL4396890, “Synthesis, Biological Evaluation, Structure-Activity Relationship, and Mechanism of Action Studies of Quinoline-Metronidazole Derivatives Against Experimental Visceral Leishmaniasis” (J Med Chem, 2019).

Activity calls are given as the source filed them. The calls are words filed in the database; no cut-off is given here.

The nature of data set [1]: Tmax in BALB/c mouse at 50 mg/kg, po administered via gavage by LC-MS/MS analysis. In kind it is ADME, organism-based. To be noted: in vivo.
The test system of data set [2] is Leishmania donovani. Briefly: Induction of apoptosis in Leishmania donovani MHOM/IN/80/Dd8 promastigotes assessed as late apoptotic cells at 50 uM measured after 24 hrs by Annexin V-FITC/propidium iodide staining based assay (reference value: 0.02%). Type of data set: functional.
In data set [3] the test system is Leishmania donovani. In words: Induction of apoptosis in Leishmania donovani MHOM/IN/80/Dd8 promastigotes assessed as late apoptotic cells at 50 uM measured after 12 hrs by Annexin V-FITC/propidium iodide staining based assay (reference value: 0.46%). Type of data set: functional.
Data set [4] in a line: Elimination rate constant in BALB/c mouse at 50 mg/kg, po administered via gavage by LC-MS/MS analysis. In kind it is ADME, organism-based. To be noted: in vivo.
A short description of data set [5]: Apparent volume of distribution in BALB/c mouse at 50 mg/kg, po administered via gavage by LC-MS/MS analysis. Type of data set: ADME, organism-based. To be noted: in vivo.
The test system of data set [6] is Leishmania donovani. Briefly: Induction of mitochondrial potential loss in Leishmania donovani MHOM/IN/80/Dd8 promastigotes assessed as shift in red to green fluorescence at 50 uM after 24 hrs by JC1 dye-based flow cytometry (reference value: 7.37%). In kind it is functional. An outline of the steps:
(§1)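 Exponential-phase promastigotes were incubated with 50 μM compound for 6−48 h, or 0.1% DMSO vehicle. CCCP (50 μM) served as positive control. After JC-1 staining, the red-to-green fluorescence shift was measured by flow cytometry.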
(A flow cytometer gives signals particle by particle.)

The nature of data set [7]: AUC (0 to 48 hrs) in BALB/c mouse at 50 mg/kg, po administered via gavage by LC-MS/MS analysis. To be noted: in vivo. In kind it is ADME, organism-based. Also on record: time < 48 hr, dose 50 mg/kg, route oral.
The test system of data set [8] is Leishmania donovani. In words: Induction of apoptosis in Leishmania donovani MHOM/IN/80/Dd8 promastigotes assessed as late apoptotic cells at 50 uM measured after 48 hrs by Annexin V-FITC/propidium iodide staining based assay (reference value: 0.46%). Type of data set: functional.
In data set [9] the test system is Leishmania donovani. In words: Induction of apoptosis in Leishmania donovani MHOM/IN/80/Dd8 promastigotes assessed as DNA fragmentation at 50 uM after 48 hrs by TUNEL staining-based fluorescence assay. In kind it is functional, organism-based. An outline of the steps:
(§2)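 Log-phase promastigotes (1 × 10^5) were treated with 50 μM compound or 0.1% DMSO vehicle for 48 h. DNA fragmentation was labelled with an APO-BrdU TUNEL kit with PI counterstain. Cells were imaged by phase-contrast and fluorescence microscopy.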

For data set [10], the system named is Leishmania donovani. Briefly: Induction of apoptosis in Leishmania donovani MHOM/IN/80/Dd8 promastigotes assessed as increase in meta-caspase activity at 50 uM using BOC-GRR-AMC as substrate preincubated for 1 hr followed by substrate addition and measured after 2 hrs in presence of caspase inhibitor zVAD-fmk by fluorometric assay. Type of data set: functional, organism-based. An outline of the steps:
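Log-phase promastigotes were pretreated for 1 h with antipain (1 μM) or zVAD-fmk (100 μM), then exposed to 50 μM compound or 0.1% DMSO. Metacaspase activity in lysates was read with fluorogenic BOC-GRR-AMC and expressed as RFU per mg protein.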

Data set [11] has as its system Leishmania donovani. In words: Induction of apoptosis in Leishmania donovani MHOM/IN/80/Dd8 promastigotes assessed as increase in meta-caspase activity at 50 uM using BOC-GRR-AMC as substrate preincubated for 1 hr followed by substrate addition and measured after 2 hrs by fluorometric assay relative to control. In kind it is functional. An outline of the steps: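 Log-phase promastigotes treated with 50 μM for 24 and 48 h, with or without 1 h pretreatment with antipain (1 μM) or zVAD-fmk (100 μM). Vehicle control was 0.1% DMSO. Metacaspase activity in cell lysates measured with fluorogenic BOC-GRR-AMC, given as relative fluorescence units per mg protein.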

Data set [12] relates to Leishmania donovani. Briefly: Induction of apoptosis in Leishmania donovani MHOM/IN/80/Dd8 promastigotes assessed as late apoptotic cells at 50 uM measured after 24 hrs by Annexin V-FITC/propidium iodide staining based assay (reference value: 0.46%). Type of data set: functional.
Data set [13] can be described thus: Clearance in BALB/c mouse at 50 mg/kg, po administered via gavage by LC-MS/MS analysis. Type of data set: ADME, organism-based. To be noted: in vivo.
The subject of data set [14] is Leishmania donovani. Briefly: Induction of morphological changes in Leishmania donovani MHOM/IN/80/Dd8 promastigotes assessed as appearance of round shape parasite at 50 uM after 48 hrs by bright field microscopic analysis. In kind it is functional, organism-based.
For data set [15], the system named is Leishmania donovani. In words: Antileishmanial activity against Leishmania donovani MHOM/IN/80/Dd8 amastigotes harboring luciferase reporter gene infected in mouse J774 cells assessed as stimulation of host immunity by measuring change in IL12 level at 50 uM after 48 hrs by ELISA. Type of data set: functional, organism-based. The method, boiled down: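 Infected J774 macrophages (24 h infection) were treated with 50 μM compound for 48 h. Culture supernatants were assayed by ELISA for TNF-α and IL-12 (Th1) and for TGF-β and IL-10 (Th2), compared with infected untreated cells.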
A general note: Reporter assays use an easily measured gene product as a stand-in for the process of interest.

The test system of data set [16] is Leishmania donovani. Briefly: Induction of mitochondrial membrane disruption in Leishmania donovani MHOM/IN/80/Dd8 promastigotes assessed as reduction in intracellular ATP level at 50 uM measured after 6 to 48 hrs by luciferase-based assay relative to control. In kind it is functional. The method, boiled down: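 Promastigotes were incubated with 0.1% DMSO or 50 μM compound for 6−48 h. Cytosolic ATP was quantified by bioluminescence assay. At least 3 independent experiments in duplicate.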

Data set [17] in a line: Half life in BALB/c mouse at 50 mg/kg, po administered via gavage by LC-MS/MS analysis. Type of data set: ADME, organism-based. To be noted: in vivo.
The test system of data set [18] is Leishmania donovani. In words: Induction of apoptosis in Leishmania donovani MHOM/IN/80/Dd8 promastigotes assessed as late apoptotic cells at 50 uM measured after 48 hrs by Annexin V-FITC/propidium iodide staining based assay (reference value: 0.02%). Type of data set: functional.
In data set [19] the test system is Leishmania donovani. Briefly: Antileishmanial activity against Leishmania donovani MHOM/IN/80/Dd8 promastigotes infected in BALB/c mouse assessed as reduction in parasite load in liver at 100 mg/kg, ip administered once daily for 5 days measured 7 days post dose by giemsa staining-based assay relative to control. Type of data set: functional. The arrangement: scale not given: the % may be the effect or the level left. The method, boiled down:
(§3)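 Hamster-passaged strain was transformed to promastigotes. Stationary-phase cells (2 × 10^7 in 0.2 mL PBS) were injected into the tail vein of BALB/c mice. From day 15 post-infection, mice received compound ip in 8% DMSO in PBS for 5 consecutive days, 5 mice per group. Mice were killed day 7 post-treatment. Liver and spleen burden was read from Giemsa-stained stamp smears as LDU.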

The subject of data set [20] is Leishmania donovani. Briefly: Induction of reactive oxygen species generation in Leishmania donovani MHOM/IN/80/Dd8 promastigotes at 50 uM measured after 48 hrs by H2DCFDA probe-based flow cytometry (reference value: 7%). Type of data set: functional.
The subject of data set [21] is Leishmania donovani. In words: Induction of apoptosis in Leishmania donovani MHOM/IN/80/Dd8 promastigotes assessed as early apoptotic cells at 50 uM measured after 24 hrs by Annexin V-FITC/propidium iodide staining based assay (reference value: 6.91%). In kind it is functional.
For data set [22], the system named is Leishmania donovani. Briefly: Induction of apoptosis in Leishmania donovani MHOM/IN/80/Dd8 promastigotes assessed as DNA fragmentation at 50 uM after 48 hrs by TUNEL staining-based confocal microscopic analysis. In kind it is functional, organism-based. The method, boiled down: as §2
Data set [23] deals with Leishmania donovani. Briefly: Induction of mitochondrial potential loss in Leishmania donovani MHOM/IN/80/Dd8 promastigotes at 50 uM by JC1 dye-based flow cytometry. In kind it is functional, organism-based. To be noted: TDE = time-dependent effect. An outline of the steps: as §1
The subject of data set [24] is Leishmania donovani. In words: Antileishmanial activity against Leishmania donovani MHOM/IN/80/Dd8 promastigotes infected in BALB/c mouse assessed as reduction in parasite load in liver at 25 mg/kg, ip administered once daily for 5 days measured 7 days post dose by giemsa staining-based assay relative to control. Type of data set: functional. The arrangement: scale not given: the % may be the effect or the level left. An outline of the steps:
as §3

Broadly, the Tmax is the time from dosing to the highest level. What is called AUC(0-t) is the area under the concentration-time curve up to a stated or last time point. What is called CL/F is clearance divided by bioavailability, as obtained after extravascular dosing. For orientation: half-life means how long it takes for the measured level to halve. For the compound `Cc1cc(-c2ccc(OCCn3c([N+](=O)[O-])cnc3C)cc2)nc2ccccc12`, the Tmax in [1] stood at 0.75 h. In addition, the Activity in the data set with Leishmania donovani [2] was 10.04%; in the data set with Leishmania donovani [3], 20.59%; in the data set with Leishmania donovani [6], 54.18%; in the data set on Leishmania donovani [8] it was 44.11%; in the data set with Leishmania donovani [12], 48.14%; with Leishmania donovani [18] it was 0.41%. Further, the Activity with Leishmania donovani [19] is 82.5%; in the data set with Leishmania donovani [20], 58.2%; in the data set on Leishmania donovani [21], 4.04%; in the data set with Leishmania donovani [23] it was “Tde”; in the data set with Leishmania donovani [24] it was above 62%. Also, in data set [4], the k el was 4.72e-05 s⁻¹. Besides, the “Vd(app)” value in data set [5] turned out to be 15.98 L/kg. The same compound showed an AUC(0-t) at 48 h in data set [7] of 18200 ng·h/mL. The result in the data set with Leishmania donovani [9], in the data set with Leishmania donovani [14] and in the data set with Leishmania donovani [22] was Active. Further, the inhibition entry with Leishmania donovani [10] is “Active”. Besides, in the data set with Leishmania donovani [11], the “fold change (FC)” value is 3.8. The same compound gave an apparent clearance (CL/F) in data set [13] of 45.8 mL/min/kg. The outcome in the data set on Leishmania donovani [15] was inactive. Also, the Imax in the data set with Leishmania donovani [16] is given as above 67%. Besides, the half-life in data set [17] is 4.02 h.
